Results published in the EternaBench riboswitch data.

Tested on: MS2 coat protein
Assay: apparent Kd, MS2 coat protein; higher = weaker binding; RNA-MaP array; FMN 200 µM where present
Method in brief: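 Designs on Illumina sequencing-chip clusters, transcribed by stalled E. coli RNA polymerase, were exposed to SNAP-549-labelled MS2 coat protein in doubling steps from 0.7 or 1.5 nM up to 3 µM, without and then with constant ligand. The buffer held 100 mM Tris-HCl pH 7.5, 80 mM KCl, 4 mM MgCl2, BSA, DTT, yeast tRNA and Tween-20. Apparent Kd values are medians of filtered per-cluster binding-curve fits to green signal normalised to red-channel RNA signal and control-cluster median Fmax.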

[1] = designed as: ON switch for flavin mononucleotide, no ligand
[2] = ligand present: flavin mononucleotide, designed as: ON switch for flavin mononucleotide
[3] = designed as: OFF switch for flavin mononucleotide, no ligand
[4] = ligand present: flavin mononucleotide, designed as: OFF switch for flavin mononucleotide

Row | Sequence | apparent Kd [1] [nM] | apparent Kd [2] [nM] | apparent Kd [3] [nM] | apparent Kd [4] [nM]
1 | AUUUAGUGCGAGAAGGCGUGGUCACAUGAGGAUCACCCAUGUCAGUACACGAGGAUAUCGAUUCACUGUAUAAACACAAGUGAC | 53.8 | 6.22 | – | –
2 | CCAUGUUAGCAGGAUAUGCAAUUAUUCUUUUACGCAGAAGGGCUUACAUGAGGAUCACCCAUGUAACAUUUCAU | – | – | 18.4 | 77.8
3 | GGACAUUUACAGAAGGGCAAGCUCGAAAGAGGAGAAAGAGAACGAGCUUGCAGGAUAUGUUGAACAUGAGGAUCACCCAUGUCU | 9.75 | 7.69 | – | –
4 | GUGUACAUUCGAGGAUAUCGGAGAGAGAUCAUUCGAGAAGGCGAUUCAUGAUGUAUUAUCCUGGACAUGAGGAUCACCCAUGUG | 109 | 74.6 | – | –
5 | UUUAUAAAUUAGAAGGCGUGAUGAAUUACAAUAGACAUGAGGAUCACCCAUGUGUAUUCAUGUCAUGAGGAUAUAGUCAUAUAU | 47.2 | 19.4 | – | –
6 | AAAAAACAUGAGGAUCACCCAUGUGAGGAUAUCCUGGUUGAAAAAAAAAAAACAACCAGGAGAAGGCACAAAAA | – | – | 88.4 | 132
7 | UGGACCGAGCUGUCGGUUGACUCUAAGGAUAUGACAUGAGGAUCACCCAUGUGGGAUCUAAAUUGUCAGAAGGUGGGUUCUGGG | – | – | 95 | 51
8 | AAUUUACAGGGAGGAUAUACAUGAGGAUCACCCAUGUAAUCAUAUGAUAUUUUUUUUGUAUGAGUGUAGAAGGCCCAAAUACCA | – | – | 11.5 | 13
9 | AAACAGGGAGGAUAUACAUGAGGAUCACCCAUGUUCGAGCGUCCUUGAACUACCUCAGGUAGAAGGCCCUAAUU | – | – | 372 | 112
10 | GAGUGACGAUUAGGAUAUAUAGUGAUAAUGAUAAUAGAAGGAAUUGACAUGAGGAUCACCCAUGUAGGACUAAUCCAGAGAGAG | 64.2 | 62.2 | – | –
11 | GCACCAAGAGGAUAUACCGAGGUCAUCUACUUUGCAUAGCGACAUGAGGAUCACCCAUGUAGAAGGUUUGUCGU | – | – | 95.4 | 80.6
12 | GGAUCGUAUGUCAGGAUAUGCCACUGGAUACAGUGGUAGAAGGGACAUGAGGAUCACCCAUGUCCUACCGAUCC | – | – | 12.5 | 14.4
13 | GGUGGACAUGAGGAUCACCCAUGUGAGGAUAUCGGCCGGUGCGUGGUGGCUGGCGUCUCGAGAAGGCACAUAGU | – | – | 92.1 | 166
14 | CGAUAUAUGAAGGACGGAAACGUACAUGAGGAUCACCCAUGUAGAAGGCGAUCCGCAACGCGGAUCGAGGAUAUAUAGUAUACA | – | – | 24.2 | 17.6
15 | UCUUAGUCAGGAUAUACAUGAGGAUCACCCAUGUAAAAUUUUAAUUUAAUUUUAAGGUGUAGAAGGGACCAUUU | – | – | 30.6 | 26.2
16 | GAAUGAAAGCAGAAGGCCGCACAUGAGGAUCACCCAUGUGAAAACAGAUGGAGGAUAUGCGAACGUUCGCUUUGAAAAGUAAAG | 13.5 | 6.35 | – | –
17 | GGGUACAUCGGAGGAUAUCAUGUAAAUACAUGAGGAUCACCCAUGUCGAUGGAGACAUCGGAGAUUGAGAAGGCCAAUGUACCG | 180 | 8.76 | – | –
18 | CGUAGGAUCCAGAAGGCAUGAACAUGAGGAUCACCCAUGUCAAUAGACAUGAGGAUAUGGAUCCUACGAAAAGUGCGAAAGCAC | 31.8 | 5.94 | – | –
19 | GGGUACAUCGGAGGAUAUCAUGUAACUACAUGAGGAUCACCCAUGUCGAUGGAGACAUCGGAGAUUGAGAAGGCCGAUGUACCG | 261 | 10.1 | – | –
20 | GCCAGGGAUUCAGGAUAUAUUAGCCGAGGCCGCGUAGAAGGGAAAUCCUGACAUGAGGAUCACCCAUGUCGACCCGCCUUCCUC | 28.5 | 29.2 | – | –
21 | AACAAGAGGAUCACCCAUGUAACAUGAGGAUCACCCAUGUUUAAGGAUAUGUACAUGAUACAUGUACAGAAGGUGGAUUGGACU | – | – | 26.2 | 27.2
22 | ACUCGACAUGAGGAUCACCCAUGUGAGGAUAUGGCCUGUUUGGCGUGUGCUGGCUCUGUCAGAAGGCGCGUGGG | – | – | 41.7 | 89.3
23 | UGUGUGUGAGGAUAUACAUGAGGAUCACCCAUGUAGCGCGCGCGUAUUCGUGUGUGUUGUAGAAGGCGCGCGCG | – | – | 33 | 30.5
24 | UUCAUCAAUGAAGGAUAUCUAUGUCCAACAUGAGGAUCACCCAUGUUGAGGAUCACCUAUGUAAAGGAGAAGGUUAAUAUAACU | 6.96 | 6.42 | – | –
25 | CGGGUGGUCCUCCGGGAUUGGACACAGGAUAUCCGCGAAAACAUGAGGAUCACCCAUGUAUAUGAGGAGAAGGGUGGACGAAGA | 56.2 | 15.6 | – | –
26 | AAUAACAGAGGAUAUACUGUUUUAUGUGUUUAUUGUUUUGAACAUGAGGAUCACCCAUGUAGAAGGCUGAGUAA | – | – | 27.8 | 28.2
27 | GCCAACUCAUGAGGAUAUGGCACCUUAUUGGUGCCAGAAGGCGUGUCAAUUGACAUGAGGAUCACCCAUGUAUUAUAGUUGGCA | 446 | 70.3 | – | –
28 | GCUGUCGCAUGAGGAUAUGGACAGCUUUGCUGUCCAGAAGGCAUGUCGAUAGACAUGAGGAUCACCCAUGUAGUAAAGACAGCA | 588 | 64.6 | – | –

Row | Sequence | apparent Kd [1] [nM] | apparent Kd [2] [nM] | apparent Kd [3] [nM] | apparent Kd [4] [nM]
29 | ACAUGAGGAUCACCCAUGUACAUGGGUAUUAUUGUUUGUUACUAGGAUAUGUAUUUGAAUUUACAACAGAAGGAGUAUUAAUGU | – | – | 1160 | 632
30 | AUCGGAAUGUAGAAGGGUGACAUGAGGAUCACCCAUGUUCAAAUGCGUUUUUCGGUAAUUGAUCCACAGGAUAUACUGUCCGUG | 631 | 485 | – | –
31 | CAGGUAGCUACAGGAUAUACACAGCUCAGUAAACUGAGCAAAAGAUCUACAUGAGGAUCACCCAUGUAGAAGGGUAGCUGCCUG | – | – | 17.1 | 18.2
32 | GGGAUCAUCGGAGGAUAUCAUGUAGAUACAUGAGGAUCACCCAUGUCGAUGGAGACAUCGGAGAUUGAGAAGGCCGAUGAUCCG | 741 | 28.9 | – | –
33 | GUGCGGUAGGAGAAGGACGGAGGCUUCUUUUCAUACAUGAGGAUCACCCAUGUAGGAUAUCCUACCUCACGCGGCCUACUACAG | – | – | 8.74 | 7.7
34 | UUGUUACAUGAGGAUCACCCAUGUGAGGAUAUGGUUCGGUACUGUCCUGUCGCGUACUCCAGAAGGCACGUGUU | – | – | 30.8 | 37.4
35 | CAGUACUGAGGAUAUACAUGAGGAUCACCCAUGUGUUCCAGCUAGGAAACUAGCAGAAGUAGAAGGCAGUACUG | – | – | 24.6 | 441
36 | UCUUAUUGCAAGGAUAUGCAAAUUAUUUUUUAAGCAGAAGGUGCAACAUGAGGAUCACCCAUGUUUCCGGGCAA | – | – | 15.3 | 42.9
37 | GUGGUGCGUAUACGUGGAUGUACAUGAGGAUCACCCAUGUAAGAGGAUAUGCGGAUACUAGCUCAGCAGAAGGCUUACAAAUGA | – | – | 23.1 | 92.1
38 | AAUAAACAUGAGGAUCACCCAUGUCAGGAUAUGCGUCUAACCUAAUACCAUAGAUACGGCAGAAGGGACUAAUA | – | – | 50.2 | 33.8
39 | GCGGGAGGAGGAUAUACAAUCGUGUGACCCGGACCCUAUGGACAUGAGGAUCACCCAUGUAGAAGGUUUCCCUU | – | – | 112 | 568
40 | GGACGUCAGAUUAACAUGAGGAUCACCCAUGUCUUUUGACAUGAGGAUAUGCAACGUAAUUCGUUGCAGAAGGCAUGGACGUCC | 1010 | 89.8 | – | –
41 | UUGGACUACGUAGGAUAUGUAGGAUAUUCCUACAUGAGGAUCACCCAUGUUAGCAUGGAAGAAGGACAGAAGGACGUGGUCCAU | 1360 | 15.8 | – | –
42 | GGUGCGUAUGUGAGGAUAUGCUGGUCCUUGGGUCGGCAGAAGGCACAUGAGGAUCACCCAUGUGGUGUCGUUCC | – | – | 86.2 | 86.5
43 | UUUGAAUAGGUAGGAUAUACUUUCAAUUUUCUUUUCCUUACAUGAGGAUCACCCAUGUUUACAUUGUAGAAGGACCUCAUUGAU | – | – | 215 | 173
44 | GAGGACUGUGCAGGAUAUACAUGAGGAUCACCCAUGUAGGUCGGUUCGAAAGUAGAAGGGCACGAUUGUCGAUAGCACGCGUGA | – | – | 97.5 | 39.2
45 | UGUGUCAUCGAGAAGGCCUCAACAUGAGGAUCACCCAUGUUGUAAUAUGGGAGGAUAUCGAUGAUACAGCUACGUUUCGUAGCC | 18.4 | 5.67 | – | –
46 | GCCGGGUAGGCAGGAUAUCCUCGCGCAAACACAUGAGGAUCACCCAUGUACACAAAACGUGAUAUGGAGAAGGGCUGACCCGCA | 33.9 | 5.84 | – | –
47 | GUGGUCUCCGCAGGAUAUGGCUCGGGCACGACACCAGAAGGGCGGACAUGAGGAUCACCCAUGUUCGCGGGUGGGUCCUAAGGA | – | – | 6.39 | 7.49
48 | UUGGACGUCGUAGGAUAUGUAGGAUACUCCUACAUGAGGAUCACCCAUGUUGACAUGGAGGACGGACAGAAGGACGGUGUCCAU | 60.5 | 5.72 | – | –
49 | GGUACUCAAAGAGUACCAAUACGAACAUGAGGAUCACCCAUGUAGGAUAUGUUUUCGCCGGAGUAUCAGAAGGACAUGUGCCUA | – | – | 10.9 | 9.15
50 | CUAUUACGAGGAUAUGAUUUAAAUAACAUGAGGAUCACCCAUGUUUUUACGUUAUUAUGUUCAGAAGGCGUAUUGU | – | – | 26.5 | 19.4
51 | AAUAACGGAGCUACAUGAGGAUCACCCAUGUACGGGUGAUCCUAGGAUAUGCCCGCAACUAUGUCGCAGAAGGAGGGUUGCCCA | 20.4 | 39.7 | – | –
52 | CUCCCGAUCACAGGAUAUGCACAUACAAUUAAGGCAGAAGGGUGAUAGUCGGCCGGACAUGAGGAUCACCCAUGUGCAAGGAUA | 285 | 85.2 | – | –
53 | GGCUAGUCAGGAUAUACGAACAUGUCAAAAGACGUGAAGGGACAUGAGGAUCACCCAUGUAGAAGGGACUAGCA | – | – | 28 | 158
54 | UAGCGCUGUCGAGAGGAUAUGCGGUGAUGGACAUGAGGAUCACCCAUGUUAGCGAUAGCAUUACGGUAGAAGGCUCUACAGCUGC | 27.6 | 13.6 | – | –
55 | UCGGCGCGAGGAUAUACGUUUGCUUUUUAGGGUCGUGGCGUACAUGAGGAUCACCCAUGUAGAAGGCGCGCCGC | – | – | 16.9 | 52.7
